The results in this text go back to ChEMBL document CHEMBL1123066, “N alpha-(diphenoxyphosphoryl)-L-alanyl-L-proline, N alpha-[bis (4-nitrophenoxy)phosphoryl]-L-alanyl-L-proline, and N alpha-[ (2-phenylethyl)phenoxyphosphoryl]-L-alanyl-L-proline: releasers of potent inhibitors of angiotensin converting enzyme at physiological pH and temperature” (J Med Chem, 1985).

Data set [1] is described as follows: Rate constant was evaluated for the loss of 1 mol of phenol at the pH 7.5 in the presence of Tris buffer. The format is ADME. In short, it runs like this: (§1)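 Ester hydrolysis at pH 7.5 and 37 °C in 100 mM Tris or phosphate buffer with 300 mM NaCl, no enzyme. Phenol release (about 1 mM ester) followed at 275 nm, Δε 1375 M⁻¹cm⁻¹. 4-Nitrophenol release (about 10 μM ester) followed at 400 nm, Δε 12500 M⁻¹cm⁻¹. Starting concentrations checked by full hydrolysis in 6 N HCl at 110 °C. First-order rate constants and half-times derived.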

Data set [2] can be described thus: The half-life period was evaluated for the loss of 1 mol of phenol at the pH 7.5 in the presence of Tris buffer. The format is ADME. In short, it runs like this:
as §1

A short description of data set [3]: Rate constant was evaluated for the loss of 1 mol of phenol at the pH 7.5 in the presence of phosphate buffer. The format is ADME. In short, it runs like this: as §1
Data set [4] in a line: The half-life period was evaluated for the loss of 1 mol of phenol at the pH 7.5 in the presence of phosphate buffer. The format is ADME. An outline of the steps: as §1
For data set [5], the target named is T1, Angiotensin-converting enzyme (Oryctolagus cuniculus, UniProt P12822).
T1 sequence (P12822 whole entry): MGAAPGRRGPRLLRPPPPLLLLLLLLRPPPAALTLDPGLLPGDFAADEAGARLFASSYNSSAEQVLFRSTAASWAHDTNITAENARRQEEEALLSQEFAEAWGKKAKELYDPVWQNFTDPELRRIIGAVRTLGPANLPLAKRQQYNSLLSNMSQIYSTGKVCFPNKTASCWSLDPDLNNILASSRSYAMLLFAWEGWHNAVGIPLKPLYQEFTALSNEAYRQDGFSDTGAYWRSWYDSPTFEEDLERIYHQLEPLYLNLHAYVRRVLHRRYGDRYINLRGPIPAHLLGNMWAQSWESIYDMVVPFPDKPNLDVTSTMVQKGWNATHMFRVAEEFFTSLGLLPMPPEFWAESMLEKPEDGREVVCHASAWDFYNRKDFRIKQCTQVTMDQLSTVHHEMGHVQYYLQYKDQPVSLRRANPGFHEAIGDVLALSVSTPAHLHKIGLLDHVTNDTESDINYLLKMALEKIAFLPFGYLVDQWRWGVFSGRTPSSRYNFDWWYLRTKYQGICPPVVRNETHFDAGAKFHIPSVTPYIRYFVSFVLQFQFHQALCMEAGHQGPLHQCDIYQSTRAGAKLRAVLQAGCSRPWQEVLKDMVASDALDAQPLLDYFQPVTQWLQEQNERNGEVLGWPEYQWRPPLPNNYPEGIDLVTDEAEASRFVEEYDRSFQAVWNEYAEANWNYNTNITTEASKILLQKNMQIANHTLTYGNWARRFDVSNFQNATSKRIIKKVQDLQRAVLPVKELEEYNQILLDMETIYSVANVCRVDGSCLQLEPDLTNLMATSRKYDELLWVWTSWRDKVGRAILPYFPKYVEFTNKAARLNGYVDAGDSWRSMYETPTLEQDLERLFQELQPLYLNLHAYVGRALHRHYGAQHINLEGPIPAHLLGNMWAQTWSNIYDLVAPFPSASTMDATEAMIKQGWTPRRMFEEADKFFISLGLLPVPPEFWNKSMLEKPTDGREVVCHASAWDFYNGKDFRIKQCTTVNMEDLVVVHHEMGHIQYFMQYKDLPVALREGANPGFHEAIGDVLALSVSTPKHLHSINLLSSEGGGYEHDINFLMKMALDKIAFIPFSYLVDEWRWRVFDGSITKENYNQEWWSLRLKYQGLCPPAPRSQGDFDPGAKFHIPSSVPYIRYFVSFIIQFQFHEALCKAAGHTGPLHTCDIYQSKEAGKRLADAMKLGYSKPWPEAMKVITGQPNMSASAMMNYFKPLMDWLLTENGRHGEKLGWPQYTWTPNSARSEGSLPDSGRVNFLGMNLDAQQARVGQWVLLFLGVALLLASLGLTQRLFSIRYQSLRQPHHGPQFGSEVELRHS
Nature of the data set: Inhibition of Angiotensin I converting enzyme from rabbit lungs at pH 7.5.

Data set [6] is described as follows: Inhibitory potency was evaluated against angiotensin converting enzyme at the pH 7.5. The format is ADME.
The target of data set [7] is T1, Angiotensin-converting enzyme. Nature of the data set: Inhibitory constant was evaluated against Angiotensin I converting enzyme from rabbit lungs.
Data set [8] can be described thus: Half life against hydrolysis at P-N bond. The format is ADME. An outline of the steps: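 P–N cleavage measured in pH 7.5 phosphate buffer at 37 °C. Free Ala-Pro primary amine determined by fluorescamine assay over the hydrolysis time course. Observed rate constant and half-time derived.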
The nature of data set [9]: Inhibitory potency was evaluated against angiotensin converting enzyme at the pH 7.5 in the presence of Tris phosphate buffer, 300 mM in NaCl. The format is ADME.
In data set [10] the target is T1, Angiotensin-converting enzyme. Description: Inhibitory constant was evaluated against Angiotensin I converting enzyme from rabbit lungs at pH 8.
Data set [11] shares this target. Description: Inhibitory constant was evaluated against Angiotensin I converting enzyme from rabbit lungs at pH 8 in TRIS phosphate/borate buffer.
For data set [12] the target is unchanged. Nature of the data set: Binding affinity against Angiotensin I converting enzyme.
A short description of data set [13]: Rate constant was evaluated for the loss of 2 mol of phenol at the pH 7.5 in the presence of phosphate buffer. The format is ADME. An outline of the steps:
as §1

Data set [14] can be described thus: The half-life period was evaluated for the loss of 2 mol of phenol at the pH 7.5 in the presence of phosphate buffer. The format is ADME. In short, it runs like this:
as §1

Data set [15] is described as follows: The half-life period was evaluated for the loss of 2 mol of phenol at the pH 7.5 in the presence of Tris buffer. The format is ADME. In short, it runs like this:
as §1

The nature of data set [16]: Rate constant was evaluated for the loss of 2 mol of phenol at the pH 7.5 in the presence of Tris buffer. The format is ADME. An outline of the steps: as §1
Data set [17] addresses T1, Angiotensin-converting enzyme. Description: Inhibitory activity against Angiotensin I converting enzyme was evaluated.

As for `C[C@H](NP(=O)(Oc1ccccc1)Oc1ccccc1)C(=O)N1CCC[C@H]1C(=O)O`, the values for the Rate constant in [1] and in data set [3] were 0.0013 h⁻¹ and 0.0012 h⁻¹, respectively. Besides, the half-life – broadly, how long it takes for the measured level to halve – in data set [2] was 528 h; in [4], 576 h; in [6], 384 h. In data set [5], the inhibitory constant (Ki) (commonly a measure of affinity in units of concentration, obtained from inhibition or displacement) amounted to 42 µM.
`C[C@H](NP(=O)([O-])[O-])C(=O)N1CCC[C@H]1C(=O)[O-].[K+].[K+].[K+]`: the IC50 (commonly the point on the concentration scale where inhibition reaches its midpoint) in data set [7] was 0.7 µM. In data set [5], the inhibition constant (Ki) amounted to 0.0014 µM. The same compound showed a half-life in data set [8] of 2.2 h.
With `C[C@H](NP(=O)(CCc1ccccc1)Oc1ccccc1)C(=O)N1CCC[C@H]1C(=O)O` (stereo partly drawn), the Rate constant in [1] came out at 0.0014 h⁻¹; in [3], 0.001 h⁻¹. Further, the half-life in data set [2] was 504 h; in [4], 744 h; in data set [9], 912 h. The same compound registered a Ki in [5] of 55 µM.
In the case of `C[C@H](NP(=O)(O)OCc1ccccc1)C(=O)N1CCC[C@H]1C(=O)O`, the affinity in data set [5], expressed as Ki, was 0.0012 µM.
Turning to `C[C@H](NP(=O)(O)Oc1ccccc1)C(=O)N1CCC[C@H]1C(=O)O`, the figures for the IC50 in data set [10] and in data set [11] were 0.9 µM and 50000 µM, respectively. Affinity in data set [5] was put at a Ki of 0.008 µM.
In the case of `C[C@H](NP(=O)(O)Oc1ccc([N+](=O)[O-])cc1)C(=O)N1CCC[C@H]1C(=O)O`, the Ki in data set [12] and in [5] was 0.018 µM in each case.
On to `C[C@H](NP(=O)(Oc1ccc([N+](=O)[O-])cc1)Oc1ccc([N+](=O)[O-])cc1)C(=O)N1CCC[C@H]1C(=O)O`, for which the Rate constant was 0.031 h⁻¹ in data set [13], 0.2 h⁻¹ in [1], 0.34 h⁻¹ in data set [3] and 0.025 h⁻¹ in data set [16]. The half-life was 22 h in [14]; 29 h in data set [15]; 3.4 h in data set [2]; 2 h in [4]; 4 h in data set [9]. In addition, the Ki in data set [5] amounted to 0.8 µM.
The compound `C[C@H](NP(=O)(O)CCc1ccccc1)C(=O)N1CCC[C@H]1C(=O)O` showed a Ki in data set [5] of 0.0005 µM. Also, half-maximal inhibition in data set [17] (IC50) required 0.007 µM.
